PGE2 EP2 inh: EP2 receptor (human) inhibition; C6 glioma cells expressing human EP2, cAMP TR-FRET; cells stimulated with saturating PGE2; inhibition, % at 25 µM; AID 1422; 260,000 compounds, 0.52% hits;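 active means percent inhibition above 40 after rounding to a whole number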;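 further: rat C6 glioma host cells with rolipram phosphodiesterase inhibitor present; the protocol text gives 20 µM as final concentration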
Target sequence (P43116 whole entry, looked up): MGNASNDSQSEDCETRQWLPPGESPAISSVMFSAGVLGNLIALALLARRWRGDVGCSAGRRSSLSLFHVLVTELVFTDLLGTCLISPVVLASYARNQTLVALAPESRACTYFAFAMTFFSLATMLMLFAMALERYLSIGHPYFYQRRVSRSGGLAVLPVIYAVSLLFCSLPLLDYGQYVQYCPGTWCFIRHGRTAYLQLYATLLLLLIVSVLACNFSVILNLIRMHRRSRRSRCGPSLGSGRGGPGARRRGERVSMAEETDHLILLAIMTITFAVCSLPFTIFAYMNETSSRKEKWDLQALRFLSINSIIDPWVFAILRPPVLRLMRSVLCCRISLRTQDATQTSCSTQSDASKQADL
MC4R ag barr: agonists of human melanocortin 4 receptor (MC4R) beta-arrestin. activation, % at 8.9 µM. P32245. 360,000 compounds, 0.98% hits. U2OS MC4R beta-arrestin complementation, luminescence; percent of melanotan II response, DMSO zero;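 active means activation above a per-plate cutoff, the mean activation of sample wells on that plate plus 3 SD, cut at about 8% in these data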
Target sequence (P32245 whole entry, looked up): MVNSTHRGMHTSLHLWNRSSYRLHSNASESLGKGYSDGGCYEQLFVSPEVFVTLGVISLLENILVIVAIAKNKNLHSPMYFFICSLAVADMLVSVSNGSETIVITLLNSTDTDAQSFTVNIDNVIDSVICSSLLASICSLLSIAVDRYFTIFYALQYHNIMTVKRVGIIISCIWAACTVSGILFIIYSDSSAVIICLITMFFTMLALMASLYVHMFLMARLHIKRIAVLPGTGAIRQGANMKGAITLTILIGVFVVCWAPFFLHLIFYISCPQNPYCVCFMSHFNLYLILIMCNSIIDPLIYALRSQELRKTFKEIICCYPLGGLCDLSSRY
T cell modulator: T cell immune modulation candidate. 2C CD8+ T cell-vesicle binding, flow cytometry; stronger effect = lower value. response (vesicle binding), % at 7 µM. 330,000 compounds, 0.068% hits. AID 2052;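 active means response, share of CD8 T cells binding vesicles, and their 90th percentile fluorescence all below set limits, cut at about 80% in these data, passing the limit was not always enough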;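 further: values below 100% mean blocked vesicle binding to the CD8+ T cells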
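Material: 2C TCR transgenic mouse naive CD8+ T cells, MACS-purified. Also added: QL9-charged Drosophila Ld/ICAM-1/B7-1 vesicles. Timing: binding 1.5 h at 37 °C. Measured by: high-throughput flow cytometry with anti-B7-1 and anti-CD8 staining. Read-out: percent CD8+ FL2 mean versus row control. Controls: Unloaded micro-vesicles (low), QL9 vesicles with 0.7% DMSO (high).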
Granule exo inh: blocks lytic granule exocytosis | TALL-104 LAMP-1 surface exposure, flow cytometry; cells stimulated with thapsigargin and PMA | inhibition, % at 10 µM | 360,000 compounds, 0.66% hits | AID 651702;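 active means inhibition above about 55%, limit read from the data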
EP2 mod: EP2 receptor (human) modulation; EP2-expressing cells, cAMP HTRF FRET, PGE2 co-stimulation; induction, % at 25 µM; 260,000 compounds, 0.83% hits;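 active means compounds whose cAMP rise, as percent of the full-agonist control response, exceeds 60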;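 further: rat C6 glioma line stably carrying human EP2 under a CMV promoter; the protocol text gives 20 µM as final concentration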
MC4R antag cAMP: human MC4R antagonism in cAMP assay | P32245 | MC4R-expressing cells, MTII-stimulated cAMP, LANCE TR-FRET | inhibition, % at 6.5 µM | 360,000 compounds, 0.48% hits | AID 540295;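 active means inhibition above its plate's cutoff, the mean of tested wells on that plate plus 3 SD, cut at about 29% in these data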
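system = U2OS cells with stable human MC4R expression | also added = Melanotan II challenge after compound preincubation | dosing = one concentration, 6.5 µM nominal | incubation = compound 30 min, challenge 1 h, detection 1 h | measured by = TR-FRET with Eu-cAMP and labeled anti-cAMP, 671 nm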
EP2 cAMP induct: EP2 receptor cAMP induction, counter-screens negative; shares compounds with EP2 mod; C6 glioma EP2 cells, cAMP HTRF induction; plus low (about EC15) PGE2 agonist; calls only at 20 µM (by protocol); 1,300 compounds, 47% hits; AID 1080;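 active means cAMP induction above 50% in the main assay while under 30% in all four parallel counter assays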;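 further: rat C6 glioma cells stably expressing human EP2 receptor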
Large screens that a line does not name were inactive (follow-up assays come after a bar, where shown); ! = repeats disagree. Shown are actives, neighbours in structure and some others; about 2.6% of the full set was active somewhere.

COc1ccc(NC(=O)c2ccccc2NC(=O)C2CC=CCC2C(=O)O)cc1 (configuration not stated)	none (no result: PGE2 EP2 inh, EP2 mod)
COc1ccc(CNC(=O)c2c(N)n(CCCN3CCOCC3)c3nc4ccccc4nc23)cc1	none
O=C1NC(Cc2ccccc2)c2nc3cc(Cl)ccc3c(=O)n2-c2cc(Cl)ccc21 (configuration not stated)	none (no result: PGE2 EP2 inh, MC4R ag barr, Granule exo inh, EP2 mod, MC4R antag cAMP)
Cc1ccc(-n2c(SCC(=O)NCc3ccco3)nc3sc4c(c3c2=O)CC(C)(C)SC4)cc1	none
CN(C)C(=O)NC1c2ccccc2-c2ccccc21	none (no result: PGE2 EP2 inh, EP2 mod)
CC1CCc2c(sc(NC(=O)c3ccc(F)cc3)c2C#N)C1 (configuration not stated)	none (no result: MC4R ag barr, T cell modulator, Granule exo inh, MC4R antag cAMP)
C=CCc1cccc(C=Nc2cc(Br)ccc2O)c1O	EP2 mod 67 | EP2 cAMP induct active
COc1ccc(-n2c(-c3ccccc3)nnc2-c2ccc(Cl)cc2)cc1	EP2 mod 69 | EP2 cAMP induct active
Clc1cccc(Cl)c1CO/N=C/c1cccs1	none
C=CCn1c(Oc2ccccc2)nc2c1c(=O)n(C)c(=O)n2C	none
O=C(Oc1ccc(-c2nccc(-c3ccccn3)n2)cc1)c1cccc(C(F)(F)F)c1	EP2 mod 67 | EP2 cAMP induct inactive
N#CCC(=O)N/N=C/c1cn(Cc2ccccc2C#N)c2ccccc12	none
Cc1ccc(N=Cc2cc(Cc3ccccc3Cl)cc([N+](=O)[O-])c2O)c(O)c1	EP2 mod 68 | EP2 cAMP induct inactive
COC(=O)c1ccc(-c2ccco2)n1Cc1ccccc1Cl	EP2 mod 71 | EP2 cAMP induct active
CCOC(=O)n1c(=O)n(Cc2ccc(Cl)c(Cl)c2)c2ccccc21	EP2 mod 77 | EP2 cAMP induct active
Cc1cccc(NC(=S)N/N=C/c2ccc3c(c2)OCO3)c1	none
C[C@]12CCC3c4ccc(OC(=O)c5ccccc5)cc4CCC3C1CCC2=O (some centres not stated)	none (no result: MC4R ag barr, T cell modulator, Granule exo inh, MC4R antag cAMP)
Cc1ccnc(NS(=O)(=O)c2ccc(NC(=O)CN3C(=O)CCC3=O)cc2)n1	none
O=C(Nc1ccccc1)c1sc(Cl)nc1-c1ccccc1	none
CC1=C/C(=C(/c2ccc(O)c(C)c2)c2ccccc2C(=O)O)C=CC1=O	none (no result: MC4R ag barr, T cell modulator, Granule exo inh, MC4R antag cAMP) | EP2 cAMP induct inactive
COc1cccc(-c2nc(SCC(=O)Nc3nc(-c4ccccc4)c(C)s3)[nH]c(=O)c2C#N)c1	none
CCOc1ccc(Br)cc1S(=O)(=O)Nc1cccc(S(=O)(=O)NC2=NCCC2)c1	none
O=C(c1ccc2ccccc2n1)N1CCN(c2ccccc2)CC1	none
CCOC(=O)c1ccccc1NC(=O)CSc1ncc(C(=O)OCC)c(N)n1	EP2 mod 65! | EP2 cAMP induct inactive
O=C(O)CNS(=O)(=O)c1cc(Cl)c(Cl)cc1Cl	none
CN(C)c1ncc(S(=O)(=O)c2ccc(Cl)cc2)c(-c2ccccc2)n1	EP2 mod 80.2 | EP2 cAMP induct active
N#CC1(NC(=O)CN2C(=O)c3ccccc3C2=O)CCCCC1	none (no result: PGE2 EP2 inh, EP2 mod)
COC(=O)c1ccccc1NC(=O)C(C)Oc1ccccc1 (configuration not stated)	none | EP2 cAMP induct inactive
O=C(O)NCc1ccccc1 (tested in a mixture with another compound)	EP2 mod 68 (no result: MC4R ag barr, T cell modulator, Granule exo inh, MC4R antag cAMP) | EP2 cAMP induct active
Cc1ccc(OC(=O)C2CCN(C(=O)c3ccccc3C)CC2)c(Br)c1	none (no result: PGE2 EP2 inh, EP2 mod)
CCCCOc1ccccc1Cn1c(=O)oc2ccc(C)cc21	EP2 mod 79.4 | EP2 cAMP induct active
COc1ccc(N(Cc2ccccc2)S(=O)(=O)c2ccc(C)cc2)cc1	EP2 mod 69 | EP2 cAMP induct active
CCOC(=O)C(Cc1ccccc1)(NC(C)=O)C(=O)OCC	EP2 mod 84.8 | EP2 cAMP induct inactive
COc1ccccc1C(=O)NC(=S)Nc1cc(C(=O)O)ccc1C	EP2 mod 72 | EP2 cAMP induct active
CC(=C\c1ccccc1)/C=C1/SC(=S)N(C(C(=O)O)C(C)C)C1=O (configuration not stated)	none (no result: T cell modulator) | EP2 cAMP induct active
Cc1ccc(S(=O)(=O)N(C)C)cc1NC(=O)C1CCCC1	none
Cc1nn2c(N3CCN(C(=O)c4ccco4)CC3)cc(C(C)(C)C)nc2c1-c1ccccc1	EP2 mod 78 (no result: MC4R ag barr, Granule exo inh, MC4R antag cAMP) | EP2 cAMP induct active
CCOc1ccccc1-c1nc2c(C(C)(C)C)nn(C)c2c(=O)[nH]1	EP2 mod 84 (no result: MC4R ag barr, Granule exo inh, MC4R antag cAMP) | EP2 cAMP induct active
C/C=C(\C)c1nnc(NC(=O)OCC)s1	EP2 mod 90.0 | EP2 cAMP induct inactive
CCN(CC)c1ccc(N2C(=O)C3CCCCC3C2=O)cc1[N+](=O)[O-] (configuration not stated)	none
Cc1nc2c3cc(F)ccc3n(Cc3ccccc3F)c2s1	none
O=C1C2C3C=CC(C3)C2C(=O)N1c1ccccc1 (configuration not stated)	none
Clc1ccc(COn2c(-c3ccccc3)nc3ccccc32)cc1	EP2 mod 67 | EP2 cAMP induct inactive
CC(=O)Cn1c([N+](=O)[O-])nn(C)c1=O	none (no result: MC4R ag barr, T cell modulator, Granule exo inh, MC4R antag cAMP)
Cn1c(=O)c2c(nc(CN3CCN(c4ccccc4)CC3)n2Cc2c(F)cccc2Cl)n(C)c1=O	EP2 mod 71 | EP2 cAMP induct inactive
O=C(c1cccs1)N1CCC(C(=O)N2CCN(Cc3ccc4c(c3)OCO4)CC2)CC1	none
S=c1[nH]cc(-c2ccccc2)n1-c1ccccc1	EP2 mod 75 | EP2 cAMP induct inactive
S=c1[nH]nc(-c2ccc(Br)o2)n1Cc1ccccc1	EP2 mod 62.1 | EP2 cAMP induct inactive
Cc1cc(C)cc(OC2CCCCC2NS(=O)(=O)c2ccccc2)c1 (configuration not stated)	EP2 mod 65.2 | EP2 cAMP induct active
Cc1c(F)cccc1NC(=O)CCCCCC1NC(=O)NC1C (configuration not stated)	EP2 mod 77 | EP2 cAMP induct inactive
Nc1c(C(=O)NCc2ccccc2)c2nc3ccccc3nc2n1CCCN1CCOCC1	EP2 mod 77 | EP2 cAMP induct inactive
C/C=C/CSc1nc2c(c(=O)[nH]c(=O)n2C)n1Cc1cccc(C)c1	none (no result: MC4R ag barr, T cell modulator, Granule exo inh, MC4R antag cAMP)
COc1ccc(NC(=O)NCCC2=CCCCC2)cc1	none
COC(=O)c1cccc(NC(=S)Nc2cc(Cl)ccc2OC)c1	none
CN(C)c1nccc(N(Cc2ccccc2)Cc2ccccc2)c1C#N	EP2 mod 68 | EP2 cAMP induct active
O=C(Nc1cccc2cccnc12)c1ccc(Br)o1	EP2 mod 69 | EP2 cAMP induct inactive

Screens deposited in PubChem BioAssay by several laboratories.
